Screening data from PubChem BioAssay.
HNF4A DNA FP: change in binding of human HNF4 alpha to DNA. activity change, % at 10 µM. HNF4a-FITC DNA binding, fluorescence polarization, 1 h. AID 1224865. P41235. 360,000 compounds, 0.3% hits; in the data active means activity change above about 30%, passing the limit was not always enough
Target sequence (P41235 whole entry, looked up): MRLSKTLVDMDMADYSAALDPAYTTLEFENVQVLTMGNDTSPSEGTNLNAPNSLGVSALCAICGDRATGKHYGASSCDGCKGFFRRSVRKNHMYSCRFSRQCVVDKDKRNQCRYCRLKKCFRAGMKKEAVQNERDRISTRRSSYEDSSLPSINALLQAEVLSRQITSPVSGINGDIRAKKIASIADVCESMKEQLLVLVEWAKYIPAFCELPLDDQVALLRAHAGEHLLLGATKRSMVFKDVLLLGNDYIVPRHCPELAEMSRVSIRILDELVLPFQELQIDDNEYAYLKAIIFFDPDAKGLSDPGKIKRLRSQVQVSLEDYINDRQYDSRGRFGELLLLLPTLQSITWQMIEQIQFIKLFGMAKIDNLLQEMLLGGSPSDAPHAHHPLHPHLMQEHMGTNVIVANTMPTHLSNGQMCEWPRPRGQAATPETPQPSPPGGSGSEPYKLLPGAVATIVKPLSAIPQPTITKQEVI
CSN deneddyl inh: CSN deneddylation inhibition. Q92905. Purified CSN, SCF-Nedd8-OG deneddylation, fluorescence polarization. inhibition, % at 12.5 µM. 360,000 compounds, 0.38% hits. AID 651999;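 active means pattern-corrected inhibition above about 35%, with an unprinted fluorescence ratio check between 0.5 and 1.5, limit read from the data, passing the limit was not always enough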;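 further: 0% = enzyme with substrate and 100% = substrate without enzyme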
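assay system = purified human Csn5 enzyme expressed in HEK293T cells | amount = 0.24 nM enzyme | buffer or medium = Tris/NaCl/DTT buffer, pH 7.5 | reagent = 10 nM SCFSkp2-Nedd8OG | compound = one concentration, 12.5 µM, 0.25% DMSO | times = 90 min reaction at room temperature | signal = FP | read-out basis = % inhibition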
TPT1 inhibitor: C. albicans TPT1 enzyme inhibition. recombinant caTPT1, FP RNA substrate dephosphorylation. AID 1962. inhibition, % at 5 µM. 300,000 compounds, 0.81% hits;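 active means inhibition above the mean of all tested compounds plus 3 SD, set per screening campaign, cut at about 24% in these data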;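 further: plate controls were DMSO alone for no effect and ferristatin control at 100 nM for full effect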
Rtt109 HAT inh: C. albicans Rtt109 histone acetyltransferase inhibition | Q5AAJ8 | 330,000 compounds, 0.16% hits | purified Rtt109/Vps75, ThioGlo CoA-SH fluorescence, 4 h | inhibition, % at 34.9 µM;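 active means inhibition of at least 50% in every replicate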
TPT1 inh confirm: confirmation of Candida albicans TPT1 inhibitors; AID 2149; 2,400 compounds, 74% hits; inhibition, % at 5 µM; recombinant caTPT1, fluorescence polarization, RNase T1 coupled; shares compounds with TPT1 inhibitor;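 active means inhibition above the primary screen limit, the mean inhibition of all tested compounds plus 3 SD, cut at about 25% in these data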
RNase T1 inh: blocks Aspergillus oryzae RNase T1, a TPT1 counter-screen. shares compounds with TPT1 inhibitor. RNase T1 cleavage, fluorescence polarization, 1536-well. inhibition, % at 5 µM. 2,400 compounds, 83% hits;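 active means inhibition above the solvent-only control well mean plus 3 SD, limit set per screening run, cut at about 23% in these data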;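 further: plate controls were DMSO wells with enzyme for no effect and wells without RNase T1 for full effect; inhibitors block cleavage so intact labeled substrate keeps polarization high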
Target sequence (P00651 whole entry, looked up): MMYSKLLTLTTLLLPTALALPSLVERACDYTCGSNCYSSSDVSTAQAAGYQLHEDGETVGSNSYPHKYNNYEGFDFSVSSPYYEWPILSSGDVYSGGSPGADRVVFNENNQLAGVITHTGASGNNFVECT
* hit, by the source's call. This is a sample that favours compounds with a hit; in the whole collection about 1.2% have one here.

What do the screens show for `O=C(NCc1ccco1)c1cccc2c1C(=O)c1ccc(N3CCC(Cc4ccccc4)CC3)cc1S2(=O)=O`?
HNF4A DNA FP: -24.9; CSN deneddyl inh: 13.7; Rtt109 HAT inh: -2.9

What do the screens show for `Nc1c(C(=O)NC2CC2)sc2nc3c(c(-c4ccco4)c12)CC/C3=C/c1ccco1`?
HNF4A DNA FP: -41.5; CSN deneddyl inh: 51.8; TPT1 inhibitor: 36.2*; Rtt109 HAT inh: 13.0; TPT1 inh confirm: 2.5; RNase T1 inh: 0.5

What do the screens show for `COc1cc(C2c3c([nH]c(=O)[nH]c3=O)Nc3ccc4ccccc4c32)ccc1O` (centres undefined)?
HNF4A DNA FP: 0.8; CSN deneddyl inh: 5.8; TPT1 inhibitor: -7.8; Rtt109 HAT inh: -3.5

What do the screens show for `Cc1cc(C)nc(NN2C(=O)/C(=C/c3ccccc3)SC2=S)n1`?
HNF4A DNA FP: 1.1; CSN deneddyl inh: -3.7; TPT1 inhibitor: -0.6; Rtt109 HAT inh: 0.8

What do the screens show for `CC(=O)Nc1cccc(C(=O)/C=C/c2ccc(N(C)C)cc2)c1`?
HNF4A DNA FP: 83.1*; CSN deneddyl inh: 135.2; TPT1 inhibitor: 102.8*; Rtt109 HAT inh: -1.6; TPT1 inh confirm: 99.9*; RNase T1 inh: 99.1*

What do the screens show for `Cc1cc(OC(C)C(=O)N2CCN(c3ccccc3)CC2)c2c(C)c(C)c(=O)oc2c1` (centres undefined)?
HNF4A DNA FP: 2.7; CSN deneddyl inh: 6.9; TPT1 inhibitor: 28.8*; Rtt109 HAT inh: 32.1; TPT1 inh confirm: 1.2; RNase T1 inh: 2.5

How did O=C(O)c1ccc(N/N=C/c2cc3cc4c(cc3nc2Cl)OCCO4)cc1 do in these assays?
HNF4A DNA FP: 4.5; CSN deneddyl inh: 4.5; TPT1 inhibitor: 26.8*; Rtt109 HAT inh: 39.4; TPT1 inh confirm: 37.7*; RNase T1 inh: 47.9*

How did COc1cccc2c1Oc1ncccc1N(C(=O)CCC(=O)NCc1ccc(C)cc1)C2 do in these assays?
HNF4A DNA FP: -1.2; CSN deneddyl inh: 0.4; TPT1 inhibitor: -4.5; Rtt109 HAT inh: 19.3

How did CCOC(=O)c1c(NC(=O)c2ccco2)n(C2CCCCC2)c2nc3ccccc3nc12 do in these assays?
HNF4A DNA FP: 16.0; CSN deneddyl inh: 9.9; TPT1 inhibitor: 31.0*; Rtt109 HAT inh: 17.3; TPT1 inh confirm: 27.5*; RNase T1 inh: 38.9*

How did Cc1ccc(/C=C2\CCC3=C2OC(N)=C(C#N)C3c2ccc(C)cc2)cc1 (centres undefined) do in these assays?
HNF4A DNA FP: 60.2; CSN deneddyl inh: 65.2; TPT1 inhibitor: 122.2*; Rtt109 HAT inh: -1.3; TPT1 inh confirm: 121.1*; RNase T1 inh: 111.9*

How did CCN(CC)C(=O)C1=C(C)N(Cc2ccc(OC)cc2)C(=O)C(CC(=O)NCCCN(C)C)C1 (centres undefined) do in these assays?
HNF4A DNA FP: -0.4; CSN deneddyl inh: 2.0

Results for COc1ccc(C2=Nc3ccccc3NC(=O)C2N(Cc2ccccc2)C(=O)C2=NNC(=O)CC2)cc1 (centres undefined) ?
HNF4A DNA FP: 3.7; CSN deneddyl inh: 1.9

What do the screens show for `O=C1CCC(=O)N1c1ccc(-c2nc3ccccc3s2)cc1`?
HNF4A DNA FP: 5.0; CSN deneddyl inh: 2.9; TPT1 inhibitor: 51.5*; Rtt109 HAT inh: 52.1*; TPT1 inh confirm: 10.7; RNase T1 inh: 18.2

Results for CCN(CC)c1ccc(/C=C2\SC(=O)N(C(C)C)C2=O)o1 ?
HNF4A DNA FP: 80.9; CSN deneddyl inh: -0.2; TPT1 inhibitor: 177.7*; TPT1 inh confirm: 171.6*; RNase T1 inh: 157.0*

Results for O=Cc1ccc(OCc2ccc3ccccc3c2)cc1 ?
HNF4A DNA FP: -2.7; CSN deneddyl inh: 5.4; TPT1 inhibitor: 0.0; Rtt109 HAT inh: -4.6

What do the screens show for `N#Cc1ccc(C(=O)Nc2cccc(S(=O)(=O)NC3=NCCC3)c2)cc1`?
HNF4A DNA FP: 0.3; CSN deneddyl inh: -0.4; Rtt109 HAT inh: -5.2

What do the screens show for `Cc1cc(SCC(=O)c2cc3ccccc3o2)nc2ccccc12`?
HNF4A DNA FP: 9.3; CSN deneddyl inh: 6.7; TPT1 inhibitor: 66.5*; Rtt109 HAT inh: -0.6; TPT1 inh confirm: 6.8; RNase T1 inh: 6.7

What do the screens show for `COc1cc(NC(=O)Cc2ccccc2)ccc1NC(=O)c1ccccc1`?
HNF4A DNA FP: 1.1; CSN deneddyl inh: -2.8; TPT1 inhibitor: 0.8; Rtt109 HAT inh: -4.0

What do the screens show for `CC(=O)c1ccccc1NCC(=O)Nc1ccc(C)cc1`?
HNF4A DNA FP: -3.4; CSN deneddyl inh: -1.4; TPT1 inhibitor: active; Rtt109 HAT inh: -2.4; TPT1 inh confirm: 17.8; RNase T1 inh: 29.0*

What do the screens show for `CCOC(=O)C1=C(C)N=c2s/c(=C\c3ccc(OCC(=O)O)c(OC)c3)c(=O)n2C1c1ccc(OC)cc1` (centres undefined)?
HNF4A DNA FP: 1.2; CSN deneddyl inh: 6.6; TPT1 inhibitor: 25.4*; Rtt109 HAT inh: -8.3; TPT1 inh confirm: 43.7*; RNase T1 inh: 53.4*

What do the screens show for `O=C(N/N=C/c1cc(Br)c(O)c(Br)c1O)c1ccc2c(c1)OCCO2`?
HNF4A DNA FP: -1.7; CSN deneddyl inh: 3.8; TPT1 inhibitor: -0.2; Rtt109 HAT inh: 15.0

How did O=C1N/C(=N/O)S/C1=C/c1cccc([N+](=O)[O-])c1 do in these assays?
HNF4A DNA FP: 1.8; CSN deneddyl inh: -6.3; TPT1 inhibitor: 1.6; Rtt109 HAT inh: -13.8

How did O=C(O)CNC(=O)CC1S/C(=N/N=C2/NC(=O)CS2)NC1=O (centres undefined) do in these assays?
HNF4A DNA FP: 20.6; CSN deneddyl inh: 4.9; TPT1 inhibitor: 25.5*; Rtt109 HAT inh: -5.1; TPT1 inh confirm: 33.0*; RNase T1 inh: 45.6*

How did Cc1ccc(NC(=O)c2cc(S(=O)(=O)N3CCOCC3)c(Br)s2)cc1 do in these assays?
HNF4A DNA FP: 2.4; CSN deneddyl inh: -12.6; TPT1 inhibitor: 29.4*; Rtt109 HAT inh: 6.9; TPT1 inh confirm: 0.1; RNase T1 inh: 2.7

What do the screens show for `CCOC(=O)C1=C(C)N=c2s/c(=C\c3ccc(C(=O)O)cc3)c(=O)n2C1c1ccc(OC)cc1OC` (centres undefined)?
HNF4A DNA FP: 1.5; CSN deneddyl inh: 7.4; TPT1 inhibitor: 0.9; Rtt109 HAT inh: 4.4

How did O=C(CSc1nc2cc(Cl)ccc2s1)c1cc2ccccc2o1 do in these assays?
HNF4A DNA FP: 2.9; CSN deneddyl inh: -1.9; TPT1 inhibitor: 78.0*; Rtt109 HAT inh: 10.1; TPT1 inh confirm: 20.2; RNase T1 inh: 26.8*

Results for COc1ccc(NC(=O)C2CCCN2C(=O)Oc2ccccc2)cc1 (centres undefined) ?
HNF4A DNA FP: -6.0; CSN deneddyl inh: -7.1; TPT1 inhibitor: 47.3*; Rtt109 HAT inh: 2.5; TPT1 inh confirm: 6.1; RNase T1 inh: 6.0

What do the screens show for `COc1ccc(-c2ccc3c(c2)S(=O)(=O)c2cccc(C(=O)NCc4ccccc4Cl)c2C3=O)cc1OC`?
HNF4A DNA FP: -2.0; CSN deneddyl inh: 14.1; Rtt109 HAT inh: 7.2

What do the screens show for `O=C1CSC(c2ccccc2)N1Cc1ccccc1` (centres undefined)?
HNF4A DNA FP: -1.7; CSN deneddyl inh: 4.5; TPT1 inhibitor: -0.6; Rtt109 HAT inh: -0.5

What do the screens show for `COC(=O)C1=C(C)N=c2s/c(=C/c3ccoc3)c(=O)n2C1c1ccccc1` (centres undefined)?
HNF4A DNA FP: 45.3*; CSN deneddyl inh: 57.9*; TPT1 inhibitor: 58.1*; Rtt109 HAT inh: -14.1; TPT1 inh confirm: 61.3*; RNase T1 inh: 72.7*
